Sampled rows, rich in hits. Any-hit rate of the full collection: about 2%.
SK-BR-3 tox 24h – SK-BR-3 proliferation inhibitors; actives 0.47% (n = 41,000); viability, % at 10 µM; SK-BR-3 viability, CellTiter-Glo ATP luminescence, 24 h; active compounds read low; AID 847;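 active means viability at or below the median of all test compounds minus 3 SD, in both replicates if run twice, cut at about 45% in these data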;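 further: 100% = median untreated cell wells and 0% = median positive control drug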
HEK293 NFkB inh – lowers PMA/ionomycin-induced NF-kB signal in HEK293 cells | HEK-293 NF-kB luciferase reporter, luminescence | inhibition, % at 3 µM | actives 0.21% (n = 62,000) | AID 465;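 active means inhibition above the mean of all tested compounds plus 3 SD, cut at about 40% in these data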;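 further: 0% = stimulated DMSO wells and 100% = 10 µM reference inhibitor 5653914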
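System – HEK-293 cells with stable firefly luciferase reporter driven by four HIV NF-kB elements · Doses – one dose, 3 µM · Schedule – 1 h compound pre-incubation, 16 h PMA/ionomycin at 37 °C · Technique – luminescence from luciferase substrate reagent · Measure – percent inhibition normalized per plate to DMSO and reference-inhibitor controls · Replicates – tested once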
HER2 expr 66K – Her2 kinase expression inhibition; actives 0.69% (n = 65,000); AID 645; P04626; SKBR-3 HER2 protein level, AlphaScreen, 18-24 h; active compounds read low; HER2 level % of control, % at 10 µM;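 active means HER2 level under 5% of the carrier-only control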;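 further: 100% = DMSO carrier and 0% = 500 nM PU-H71 HSP90 inhibitor; lower value means stronger loss of Her2 protein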
Jurkat viability – cytotoxic compounds reducing Jurkat cell viability; Jurkat E6.1 viability, ATP luminescence, 48 h; inhibition, % at 4 µM; actives 1.2% (n = 56,000);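 active means inhibition above the mean inhibition of all tested compounds plus 3 SD, cut at about 28% in these data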
Starred values were filed as active, the others as inactive.

CCn1c(O)c(C(=O)CC2NCCc3ccccc32)c(=O)n(CC)c1=S (stereo not given) was read as SK-BR-3 tox 24h 3.2* and HER2 expr 66K -16.9*.
Screening O=C(c1cc2c(s1)-c1ccccc1OC2)N1CCC2(CC1)OCCO2 returned HEK293 NFkB inh -36.7, HER2 expr 66K 113.4 and Jurkat viability 38.0*.
`Cc1ccc(C)c(CN2CCC(n3nnc4cc(F)ccc43)CC2)c1` gave SK-BR-3 tox 24h 61.9, HEK293 NFkB inh 6.3, HER2 expr 66K 113.4 and Jurkat viability -7.9.
O=C(COc1ccccc1)N1CCN(CC2CC3C=CC2C3)CC1 (stereo not given) was read as SK-BR-3 tox 24h 72.9, HEK293 NFkB inh 13.9, HER2 expr 66K 69.1 and Jurkat viability -0.9.
For Cc1cc2c(s1)NC(=O)CN=C2c1cccs1 the results were HEK293 NFkB inh 7.3 and HER2 expr 66K 64.2.
N=c1c2c(n(Cc3ccc(Cl)cc3Cl)c3c1CCC3)CCCC2 was read as HEK293 NFkB inh -1.5, HER2 expr 66K 46.8 and Jurkat viability 37.0*.
Screening CCCCCn1c(N)c(C(=O)NCCN2CCOCC2)c2nc3ccccc3nc21 returned HEK293 NFkB inh 10.0, HER2 expr 66K 36.8 and Jurkat viability -3.1.
Screening Cc1oc(C(=O)Nc2ccc(O)cc2)cc1COc1ccccc1 returned SK-BR-3 tox 24h 104.2, HEK293 NFkB inh 16.0, HER2 expr 66K 86.8 and Jurkat viability 7.1.
CSC(=Nc1ccccc1)c1c(O)n(C)c(=O)n(C)c1=O was read as SK-BR-3 tox 24h 84.9, HEK293 NFkB inh 14.2, HER2 expr 66K 133.6 and Jurkat viability 33.7*.
`Clc1ccc(COC(Cn2ccnc2)c2ccc(Cl)cc2Cl)c(Cl)c1` (stereo not given) gave SK-BR-3 tox 24h 120.6 and HER2 expr 66K 107.2.
O=C1CN=C(c2cccs2)c2c(sc3c2CCCC3)N1 was read as SK-BR-3 tox 24h 113.0, HEK293 NFkB inh 4.1, HER2 expr 66K 76.7 and Jurkat viability 85.5*.
`O=C1CN=C(c2ccccc2)c2oc3ccc(Br)cc3c2N1` gave SK-BR-3 tox 24h 88.7, HEK293 NFkB inh 7.2, HER2 expr 66K 93.5 and Jurkat viability -7.9.
CCCCCCn1c(N)c(C(=O)NCCN2CCOCC2)c2nc3ccccc3nc21 was read as SK-BR-3 tox 24h 2.3*, HEK293 NFkB inh 0.7, HER2 expr 66K -5.8* and Jurkat viability -3.0.
For CCCNS(=O)(=O)c1ccc(OCC(=O)N2CCN(Cc3ccc4c(c3)OCO4)CC2)cc1 the results were SK-BR-3 tox 24h 65.6, HEK293 NFkB inh 25.3, HER2 expr 66K 124.6 and Jurkat viability 31.2*.
For CCCCc1ccc2[nH]cc(CCN)c2c1 the results were SK-BR-3 tox 24h 46.4, HEK293 NFkB inh 0.7, HER2 expr 66K 80.1 and Jurkat viability 6.7.
O=C(c1ccc2nc3ccc(Cl)cc3c(=O)n2c1)N1CCC2(CC1)OCCO2 was read as HEK293 NFkB inh 8.2 and HER2 expr 66K 109.1.
Screening COc1cccc(OC)c1C1=NCC(=O)Nc2c1oc1ccc(Br)cc21 returned HEK293 NFkB inh 28.2, HER2 expr 66K 55.2 and Jurkat viability 99.1*.
Screening CCn1nc(-c2cccs2)nc2c(=O)n(C)c(=O)nc1-2 returned SK-BR-3 tox 24h 27.3*, HEK293 NFkB inh 96.6*, HER2 expr 66K -0.1* and Jurkat viability 35.7*.
Screening COC(=O)c1cc(COc2cc(C)cc3oc(=O)c4c(c23)CCC4)c(C)o1 returned SK-BR-3 tox 24h 95.4, HEK293 NFkB inh 11.1, HER2 expr 66K 86.7 and Jurkat viability -6.6.
For CN1CCN(c2ccc(C(N)=O)cc2N)CC1 the results were SK-BR-3 tox 24h 75.1, HEK293 NFkB inh 21.4, HER2 expr 66K -19.6* and Jurkat viability 4.8.

Screening data from PubChem BioAssay.
